Holding throughout (format): functional
Holding throughout (settings): route intraperitoneal

For assay [1], the system named is Staphylococcus aureus. Kind of assay: Antibacterial activity against Staphylococcus aureus SD in rat graft model assessed as biofilm reduction at 20 mg/kg, ip administered as four doses, 2 days after graft implantation. The gist of the method: (§1)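 Wistar rats (n = 5) with 1-cm2 collagen-sealed Dacron grafts implanted subcutaneously. 2 × 10^7 exponentially growing bacteria inoculated onto the graft. RIP given intraperitoneally daily for 1, 4 or 7 days, starting immediately after implantation or 2 days later. Grafts explanted on day 10. Bacterial load expressed as CFU/ml; detection limit 10 CFU/ml. Untreated challenged controls.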

The subject of assay [2] is Staphylococcus aureus. In words: Antibacterial activity against Staphylococcus aureus SD in rat graft model assessed as biofilm reduction at 10 mg/kg, ip administered as single dose immediately after graft implantation. The gist of the method:
as §1

Assay [3] deals with Staphylococcus aureus. In words: Antibacterial activity against Staphylococcus aureus SD in rat graft model assessed as biofilm reduction at 10 mg/kg, ip administered as four doses, 2 days after graft implantation. The procedure, abridged: as §1
The test system of assay [4] is Staphylococcus aureus. Kind of assay: Antibacterial activity against Staphylococcus aureus SD in rat graft model assessed as biofilm reduction at 30 mg/kg, ip administered as four doses, 2 days after graft implantation. The procedure, abridged:
as §1

Assay [5] relates to Staphylococcus aureus. In words: Antibacterial activity against methicillin-resistant Staphylococcus aureus ATCC 43300 in rat graft model assessed as biofilm reduction at 3 mg/kg, ip administered as seven dose, 3 days after graft implantation. The procedure, abridged:
(§2)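 Wistar rats (n = 15) with subcutaneous 1-cm2 collagen-sealed Dacron grafts challenged with MRSA. Treatment began 3 days after implantation, once the biofilm was established. RIP 10 mg/kg and/or teicoplanin 3 mg/kg given ip daily for 7 days. Grafts explanted on day 10 and counted as CFU/ml. Untreated controls explanted on days 3 and 10.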

The test system of assay [6] is Staphylococcus aureus. In words: Antibacterial activity against methicillin-resistant Staphylococcus aureus ATCC 43300 in rat graft model assessed as biofilm reduction at 10 mg/kg, ip administered as seven dose, 3 days after graft implantation. The procedure, abridged:
as §2

Assay [7] has as its system Staphylococcus aureus. In words: Antibacterial activity against Staphylococcus aureus SD in rat graft model assessed as biofilm reduction at 30 mg/kg, ip administered as single dose immediately after graft implantation. The procedure, abridged:
as §1

For assay [8], the system named is Staphylococcus aureus. In words: Antibacterial activity against Staphylococcus aureus SD in rat graft model assessed as biofilm reduction at 10 mg/kg, ip administered as seven doses, 2 days after graft implantation. The procedure, abridged: as §1
Assay [9] relates to Staphylococcus aureus. Kind of assay: Antibacterial activity against Staphylococcus aureus SD in rat graft model assessed as biofilm reduction at 20 mg/kg, ip administered as seven doses, 2 days after graft implantation. The procedure, abridged:
as §1

Assay [10] has as its system Staphylococcus aureus. Kind of assay: Antibacterial activity against Staphylococcus aureus SD in rat graft model assessed as biofilm reduction at 20 mg/kg, ip administered as single dose, 2 days after graft implantation. The procedure, abridged: as §1
Assay [11] has as its system Staphylococcus aureus. In words: Antibacterial activity against Staphylococcus aureus SD in rat graft model assessed as biofilm reduction at 20 mg/kg, ip administered as single dose immediately after graft implantation. The procedure, abridged: as §1
For assay [12], the system named is Staphylococcus aureus. Kind of assay: Antibacterial activity against Staphylococcus aureus SD in rat graft model assessed as biofilm reduction at 30 mg/kg, ip administered as single dose, 2 days after graft implantation. The procedure, abridged: as §1
The test system of assay [13] is Staphylococcus aureus. In words: Antibacterial activity against Staphylococcus aureus SD in rat graft model assessed as biofilm reduction at 10 mg/kg, ip administered as single dose, 2 days after graft implantation. The procedure, abridged:
as §1

Assay [14] relates to Staphylococcus aureus. Kind of assay: Antibacterial activity against Staphylococcus aureus SD in rat graft model assessed as biofilm reduction at 30 mg/kg, ip administered as seven doses, 2 days after graft implantation. The procedure, abridged: as §1

Regarding H-YSPWTNF-NH2, the CFU/ml in the assay with Staphylococcus aureus [1] is 6300; in the assay on Staphylococcus aureus [2], 50000; in the assay on Staphylococcus aureus [3] it was 53000; in the assay on Staphylococcus aureus [4], 850; in the assay on Staphylococcus aureus [5], 36000; in the assay with Staphylococcus aureus [6] it was 78000. For the same substance, the CFU/ml is on record as 2300 in the assay on Staphylococcus aureus [7]; 6700 with Staphylococcus aureus [8]; 410 in the assay with Staphylococcus aureus [9]; 3000000 with Staphylococcus aureus [10]; 9400 in the assay with Staphylococcus aureus [11]; 760000 with Staphylococcus aureus [12]. Moreover, the CFU/ml in the assay on Staphylococcus aureus [13] amounted to 8400000; in the assay on Staphylococcus aureus [14] it was 290.
